Reference: ChEMBL document CHEMBL1123801, “Synthesis and antifungal activity of new 1-vinylimidazoles” (1987)
≈ marks a conversion by molar mass, not a printed value.

Assays:
Assay type in all cases: functional
Trichophyton benhamiae = test: Minimum inhibitory concentration against Trichophyton asteroides
Procedure, shortened: (§1)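 Broth microdilution in Sabouraud's glucose broth. Final inocula 1×10^5 cells/mL for the yeast (C. albicans) and 1×10^5 conidia/mL for the mold (A. fumigatus) and the dermatophyte (T. asteroides). MIC read as the fungistatic end point. Lowest value of duplicated experiments.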

Candida albicans [1] = test: Inhibition of pseudomycelium formation of Candida albicans.; details: read-out: MEC
Procedure, shortened: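 C. albicans KE-2 (clinical isolate), final inoculum 1×10^6 yeast cells/mL in EMEM with 20% calf serum. Compounds serially diluted by the microtiter dilution system used for MICs. After incubation, wells Giemsa-stained (5% in phosphate buffer) and examined microscopically. MEC (μg/mL) = lowest concentration preventing typical pseudomycelium formation. Lowest value of duplicated experiments.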

Aspergillus fumigatus = test: Minimum inhibitory concentration (MIC) against Aspergillus fumigatus; procedure, shortened: as §1
Candida albicans [2] = test: Minimum inhibitory concentration (MIC) against Candida albicans; procedure, shortened: as §1

SMILES	MIC (Trichophyton benhamiae) [µg/mL]	MIC (Aspergillus fumigatus) [µg/mL]	MIC (Candida albicans [2]) [µg/mL]	minimal effective concentration (Candida albicans [1]) [µg/mL]
C=C(c1ccccc1N(Cc1ccc(Cl)cc1)C(=O)C(F)(F)F)n1ccnc1	1.6 (≈ 3.94 µM)	50 (≈ 123 µM)	1.6 (≈ 3.94 µM)	20
CCC(CC)=C(c1cc(Cl)ccc1OCCC(C)C)n1cncn1	0.8 (≈ 2.3 µM)	> 100	> 100	1.25
CC(C)COc1ccccc1/C(=C\CN1CCOCC1)n1ccnc1	6.3 (≈ 18.5 µM)	> 100	> 100	2.5
C=C(c1ccc(Cl)cc1)n1ccnc1	25 (≈ 122 µM)	100 (≈ 489 µM)	100 (≈ 489 µM)	> 20
CN(C)C/C=C(\c1ccccc1OCc1ccc(Cl)cc1)n1ccnc1	1.6 (≈ 4.35 µM)	> 100	> 100	1.25
CCC(CC)=C(c1cc(Cl)ccc1OC)n1cncn1	0.8 (≈ 2.74 µM)	100 (≈ 343 µM)	100 (≈ 343 µM)	1.25
C=C(c1ccccc1)n1ccnc1	100 (≈ 587 µM)	> 100	> 100	> 20
C=C(c1ccccc1NCc1ccc(Cl)cc1)n1ccnc1	> 100	> 100	> 100	
C=C(c1cccc(OCc2ccc(Cl)cc2)c1)n1ccnc1	1.6 (≈ 5.15 µM)	12.5 (≈ 40.2 µM)	50 (≈ 161 µM)	5
C=C(c1c(Cl)ccc(Cl)c1OCc1ccc(Cl)cc1)n1ccnc1	12.5 (≈ 32.9 µM)	> 100	> 100	
C=C(c1ccc(Cl)cc1OCc1ccc(Cl)cc1)n1ccnc1	> 100	> 100	> 100	
CCC=C(c1cc(Cl)ccc1OCc1ccc(Cl)cc1)n1ccnc1	0.4 (≈ 1.07 µM)	0.8 (≈ 2.14 µM)	6.2 (≈ 16.6 µM)	
CC(C)=C(c1cc(Cl)ccc1OCc1ccc(Cl)cc1)n1ccnc1	0.2 (≈ 0.536 µM)	6.2 (≈ 16.6 µM)	6.2 (≈ 16.6 µM)	
C/C(CN(C)C)=C(/c1ccccc1OCC(C)C)n1ccnc1	25 (≈ 79.8 µM)	> 100	> 100	1.25
C=C(c1ccccc1OCCCc1ccc(Cl)cc1)n1ccnc1	0.2 (≈ 0.59 µM)	0.8 (≈ 2.36 µM)	12.5 (≈ 36.9 µM)	
C=C(c1cc(Cl)ccc1OCc1ccc(C(=O)OC)cc1)n1ccnc1	0.1 (≈ 0.271 µM)	6.2 (≈ 16.8 µM)	25 (≈ 67.8 µM)	

The remaining compounds from weak to strong by MIC (Trichophyton benhamiae), led by results:

MIC (Trichophyton benhamiae) [µg/mL]	MIC (Aspergillus fumigatus) [µg/mL]	MIC (Candida albicans [2]) [µg/mL]	SMILES	minimal effective concentration (Candida albicans [1]) [µg/mL]
0.1 (≈ 0.361 µM)	1.6 (≈ 5.78 µM)	25 (≈ 90.3 µM)	C/C=C(\c1cc(Cl)ccc1OCCC)n1ccnc1	0.63
0.1 (≈ 0.354 µM)	3.1 (≈ 11 µM)	50 (≈ 177 µM)	C=C(c1ccccc1OCc1ccsc1)n1ccnc1	
0.1 (≈ 0.302 µM)	3.1 (≈ 9.37 µM)	12.5 (≈ 37.8 µM)	C=C(c1cc(Cl)ccc1OC(C)c1ccsc1)n1ccnc1 (stereo not given)	
0.1 (≈ 0.344 µM)	3.1 (≈ 10.7 µM)	3.1 (≈ 10.7 µM)	C=C(c1ccccc1OCc1ccc(C)cc1)n1ccnc1	
0.1 (≈ 0.381 µM)	0.8 (≈ 3.04 µM)	50 (≈ 190 µM)	C=C(c1cc(Cl)ccc1OC(C)C)n1ccnc1	5
0.1 (≈ 0.27 µM)	3.1 (≈ 8.36 µM)	25 (≈ 67.4 µM)	C=C(c1ccccc1OCCCSc1ccc(Cl)cc1)n1ccnc1	
0.1 (≈ 0.326 µM)	6.2 (≈ 20.2 µM)	25 (≈ 81.6 µM)	C=C(c1ccccc1OCc1ccc(OC)cc1)n1ccnc1	
